Assay results taken from ChEMBL document CHEMBL4196006, “Aryl thiosemicarbazones for the treatment of trypanosomatidic infections” (Eur J Med Chem, 2018).
Calls of active or inactive are those of the source. The rule behind the calls is not given here.

What was measured:
[1] = Cytotoxicity against human A549 cells assessed as growth inhibition at 10 uM after 48 hrs by CellTiter-Glo assay relative to control; values are per cent of control; settings: A549 cells
CYP2D6 = CYP2D6 (Homo sapiens, UniProt P10635); assay: Inhibition of human microsomal CYP2D6 expressed in baculovirus infected BTI-TN-5B1-4 cells at 10 uM incubated for 30 mins by luciferase assay relative to control; type: ADME
How it was run: (§1)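 CYP1A2, 2C9, 2C19, 2D6 and 3A4 in microsomes from baculovirus-infected insect cells, each with a P450-Glo luminogenic substrate. Inhibition read as loss of light; single-point at 10 μM, triplicate.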

[2] = Cytotoxicity against human U2OS cells assessed as decrease in viable cells after 72 hrs by cell number count in anti-T. cruzi high content imaging assay; settings: U2OS cells
Trypanosoma brucei [3] = assay: Antitrypanosomal activity against Trypanosoma brucei Lister 427 bloodstream form at 10 uM after 72 hrs by resazurin dye-based assay relative to control; type: functional
Trypanosoma cruzi [4] = assay: Antitrypanosomal activity against Trypanosoma cruzi amastigote form infected in human U2OS cells assessed as parasite growth inhibition after 72 hrs; type: functional, organism-based
How it was run: (§2)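 U2OS monolayers grown for 24 h, then infected with tissue-derived trypomastigotes of T. cruzi Y strain. Compounds were added 24 h after infection at 50 μM (single-point) or in dose-response, with 72 h exposure. Plates were fixed, stained and analysed by high-content imaging; activity was normalized to infected and non-infected controls. Means of at least two experiments; benznidazole as reference.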

Trypanosoma brucei [5] = assay: Potentiation of methotrexate-induced antitrypanosomal activity against Trypanosoma brucei Lister 427 bloodstream form at 10 uM after 72 hrs by resazurin dye-based assay relative to control; type: functional
CYP1A2 = target: T1, CYP1A2 (Homo sapiens, UniProt P05177); assay: Inhibition of human microsomal CYP1A2 expressed in baculovirus infected BTI-TN-5B1-4 cells at 10 uM incubated for 30 mins by luciferase assay relative to control; type: ADME
T1 sequence (P05177 whole entry): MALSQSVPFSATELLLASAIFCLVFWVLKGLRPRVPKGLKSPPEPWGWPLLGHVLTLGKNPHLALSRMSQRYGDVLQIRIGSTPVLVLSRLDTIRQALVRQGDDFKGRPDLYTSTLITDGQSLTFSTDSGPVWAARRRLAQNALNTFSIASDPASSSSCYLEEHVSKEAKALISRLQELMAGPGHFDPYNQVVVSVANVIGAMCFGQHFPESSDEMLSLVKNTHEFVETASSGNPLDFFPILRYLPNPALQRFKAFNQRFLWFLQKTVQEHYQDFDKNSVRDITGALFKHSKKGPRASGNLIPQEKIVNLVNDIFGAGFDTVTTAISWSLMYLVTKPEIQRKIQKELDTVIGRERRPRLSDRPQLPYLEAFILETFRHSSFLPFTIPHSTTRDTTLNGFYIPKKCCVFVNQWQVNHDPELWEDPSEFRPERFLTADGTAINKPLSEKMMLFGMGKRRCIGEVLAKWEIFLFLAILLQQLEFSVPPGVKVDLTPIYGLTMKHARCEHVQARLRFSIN
How it was run: as §1

[6] = Selectivity index, ratio of CC50 for human U2OS cells to EC50 for Trypanosoma cruzi amastigote form; type: toxicity; settings: read-out: Ratio CC50/EC50
How it was run: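 Selectivity index = CC50 in the human host or cytotoxicity cell line divided by parasite EC50.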

[7] = Cytotoxicity against human U2OS cells assessed as viable cells at 50 uM after 72 hrs by MTT assay relative to control; type: cell-based; settings: read-out: Activity
Aurora kinase B = Aurora kinase B (Homo sapiens, UniProt Q96GD4); assay: Inhibition of recombinant full-length human aurora B kinase expressed in baculovirus system at 10 uM using MBP as substrate incubated for 45 mins by ADP-glo kinase assay; settings: probe MBP
How it was run: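 Aurora B activity measured as ADP formation via coupled luciferase ADP-Glo luminescence; single-point at 10 μM, triplicate.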

[8] = target: T2, Pteridine reductase 1 (Leishmania major) (UniProt Q01782); assay: Inhibition of Leishmania major PTR1 at 50 uM using H2B as substrate in presence of NADPH by photometric analysis relative to control
T2 sequence (whole entry): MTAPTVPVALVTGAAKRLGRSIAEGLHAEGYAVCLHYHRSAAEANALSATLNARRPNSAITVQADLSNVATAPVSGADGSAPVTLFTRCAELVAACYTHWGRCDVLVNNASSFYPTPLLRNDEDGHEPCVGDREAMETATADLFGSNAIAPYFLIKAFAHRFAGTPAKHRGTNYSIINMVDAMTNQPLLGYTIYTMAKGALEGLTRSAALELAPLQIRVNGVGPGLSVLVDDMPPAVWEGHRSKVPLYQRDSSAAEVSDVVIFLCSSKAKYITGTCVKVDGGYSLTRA

CYP3A4 = CYP3A4 (Homo sapiens, UniProt P08684); assay: Inhibition of human microsomal CYP3A4 expressed in baculovirus infected BTI-TN-5B1-4 cells at 10 uM incubated for 30 mins by luciferase assay relative to control; type: ADME
How it was run: as §1

[9] = Cytotoxicity against human THP1 cells assessed as viable cells at 100 uM after 72 hrs by MTT assay relative to control; type: cell-based, THP-1; settings: read-out: Activity
How it was run: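 THP-1-derived macrophages exposed to compounds for 72 h, tested at 100 μM or in dose-response; viability read by MTT colorimetric assay.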

[10] = target: T3, Pteridine reductase, putative (Trypanosoma brucei) (UniProt Q581W1); assay: Inhibition of Trypanosoma brucei PTR1 at 50 uM using H2B as substrate in presence of NADPH by photometric analysis relative to control
T3 sequence (whole entry): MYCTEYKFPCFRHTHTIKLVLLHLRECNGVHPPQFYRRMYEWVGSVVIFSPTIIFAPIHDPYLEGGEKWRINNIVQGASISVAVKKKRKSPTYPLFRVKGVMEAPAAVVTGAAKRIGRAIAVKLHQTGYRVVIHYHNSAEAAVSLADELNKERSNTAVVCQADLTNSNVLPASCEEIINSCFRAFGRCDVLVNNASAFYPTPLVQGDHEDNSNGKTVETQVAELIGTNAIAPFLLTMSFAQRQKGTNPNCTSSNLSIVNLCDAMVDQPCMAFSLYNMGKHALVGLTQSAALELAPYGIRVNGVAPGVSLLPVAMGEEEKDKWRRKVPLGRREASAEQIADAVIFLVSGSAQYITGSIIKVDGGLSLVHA

Trypanosoma brucei [11] = assay: Potentiation of methotrexate-induced antitrypanosomal activity against Trypanosoma brucei Lister 427 bloodstream form at 10 uM after 72 hrs by resazurin dye-based assay; type: functional
Trypanosoma brucei [12] = assay: Antitrypanosomal activity against Trypanosoma brucei Lister 427 bloodstream form assessed as parasite growth inhibition at 50 uM after 72 hrs by SYBR Green assay relative to control; type: functional; settings: for inhibition of growth at 50 µM: Lister 427, 72 h, read-out: GI
CYP2C19 = CYP2C19 (Homo sapiens, UniProt P33261); assay: Inhibition of human microsomal CYP2C19 expressed in baculovirus infected BTI-TN-5B1-4 cells at 10 uM incubated for 30 mins by luciferase assay relative to control; type: ADME
How it was run: as §1

[13] = Cytotoxicity against human 786-O cells assessed as inhibition of mitochondrial viability at 10 uM after 6 hrs by CMXRos staining based assay relative to control; type: cell-based, 786-0; settings: read-out: INH
How it was run: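 Mitochondrial toxicity monitored by MitoTracker Red CMXRos uptake and high-content imaging; compound at 10 μM, triplicate.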

[14] = Cytotoxicity against human WI38 cells assessed as growth inhibition at 10 uM after 48 hrs by CellTiter-Glo assay relative to control; values are per cent of control; settings: WI38 cells
Trypanosoma cruzi [15] = assay: Antitrypanosomal activity against Trypanosoma cruzi amastigote form infected in human U2OS cells assessed as parasite growth inhibition at 50 uM after 72 hrs relative to control; type: functional; settings: read-out: GI
How it was run: as §2

Leishmania infantum = assay: Antileishmanial activity against Leishmania infantum amastigote form assessed as parasite growth inhibition at 50 uM after 72 hrs by steady-Glo reagent based assay relative to control; type: functional; settings: read-out: GI
How it was run: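 Intramacrophage L. infantum amastigotes in THP-1-derived macrophages, tested at 50 μM or in dose-response. Plates held 72 h at 37 °C, 5% CO2. Medium was replaced by PBS, macrophages lysed, and parasites read by Steady-Glo luminescence. High-content imaging gave host cell number, infection ratio (infected/total cells) and parasites per infected cell. Values are means of at least two independent experiments.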

CYP2C9 = CYP2C9 (Homo sapiens, UniProt P11712); assay: Inhibition of human microsomal CYP2C9 expressed in baculovirus infected BTI-TN-5B1-4 cells at 10 uM incubated for 30 mins by luciferase assay relative to control; type: ADME
How it was run: as §1

hERG (KCNH2) = hERG (KCNH2) (Homo sapiens, UniProt Q12809); assay: Inhibition of human ERG at 10 uM incubated for 2 hrs by fluorescence polarisation assay relative to control
Trypanosoma brucei [16] = assay: Antitrypanosomal activity against Trypanosoma brucei Lister 427 bloodstream form after 72 hrs by SYBR Green assay; type: functional, organism-based; settings: Lister 427, 72 h

Sequence of Aurora kinase B (Q96GD4 whole entry): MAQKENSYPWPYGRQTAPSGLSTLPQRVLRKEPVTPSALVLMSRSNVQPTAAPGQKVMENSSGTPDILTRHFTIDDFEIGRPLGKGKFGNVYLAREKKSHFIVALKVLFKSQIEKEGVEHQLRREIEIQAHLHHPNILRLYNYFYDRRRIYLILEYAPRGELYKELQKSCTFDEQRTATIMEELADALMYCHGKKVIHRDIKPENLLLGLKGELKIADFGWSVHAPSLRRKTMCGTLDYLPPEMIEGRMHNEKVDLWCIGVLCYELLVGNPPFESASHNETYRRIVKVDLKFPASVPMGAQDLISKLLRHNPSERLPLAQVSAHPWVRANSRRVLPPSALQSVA
Sequence of CYP3A4 (P08684 whole entry): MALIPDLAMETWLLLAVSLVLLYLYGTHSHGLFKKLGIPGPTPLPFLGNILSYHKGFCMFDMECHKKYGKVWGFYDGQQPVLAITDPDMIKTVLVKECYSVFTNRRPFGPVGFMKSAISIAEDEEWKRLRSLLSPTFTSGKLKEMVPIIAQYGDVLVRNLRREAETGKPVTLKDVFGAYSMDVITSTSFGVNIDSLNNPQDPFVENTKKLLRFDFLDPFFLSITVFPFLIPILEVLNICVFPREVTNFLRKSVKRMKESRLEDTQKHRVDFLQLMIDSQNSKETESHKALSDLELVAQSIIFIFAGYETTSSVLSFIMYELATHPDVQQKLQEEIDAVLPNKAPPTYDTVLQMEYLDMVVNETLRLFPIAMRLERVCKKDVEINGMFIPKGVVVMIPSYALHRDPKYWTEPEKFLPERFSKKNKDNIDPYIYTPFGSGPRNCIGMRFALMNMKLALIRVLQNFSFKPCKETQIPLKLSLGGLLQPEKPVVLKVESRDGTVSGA
Sequence of CYP2D6 (P10635 whole entry): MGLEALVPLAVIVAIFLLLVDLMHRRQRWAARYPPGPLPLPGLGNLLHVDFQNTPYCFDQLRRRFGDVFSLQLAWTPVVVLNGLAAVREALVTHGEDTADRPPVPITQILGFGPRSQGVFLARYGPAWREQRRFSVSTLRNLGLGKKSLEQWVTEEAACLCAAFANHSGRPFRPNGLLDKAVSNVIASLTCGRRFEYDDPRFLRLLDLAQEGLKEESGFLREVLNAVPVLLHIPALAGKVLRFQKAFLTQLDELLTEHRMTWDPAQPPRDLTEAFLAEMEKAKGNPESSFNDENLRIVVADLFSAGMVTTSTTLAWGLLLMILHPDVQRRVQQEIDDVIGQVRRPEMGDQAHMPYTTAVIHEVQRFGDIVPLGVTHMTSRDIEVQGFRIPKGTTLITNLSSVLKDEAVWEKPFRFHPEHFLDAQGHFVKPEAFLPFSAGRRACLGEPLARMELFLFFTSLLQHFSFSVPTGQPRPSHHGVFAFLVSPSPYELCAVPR
Sequence of hERG (KCNH2) (Q12809 whole entry): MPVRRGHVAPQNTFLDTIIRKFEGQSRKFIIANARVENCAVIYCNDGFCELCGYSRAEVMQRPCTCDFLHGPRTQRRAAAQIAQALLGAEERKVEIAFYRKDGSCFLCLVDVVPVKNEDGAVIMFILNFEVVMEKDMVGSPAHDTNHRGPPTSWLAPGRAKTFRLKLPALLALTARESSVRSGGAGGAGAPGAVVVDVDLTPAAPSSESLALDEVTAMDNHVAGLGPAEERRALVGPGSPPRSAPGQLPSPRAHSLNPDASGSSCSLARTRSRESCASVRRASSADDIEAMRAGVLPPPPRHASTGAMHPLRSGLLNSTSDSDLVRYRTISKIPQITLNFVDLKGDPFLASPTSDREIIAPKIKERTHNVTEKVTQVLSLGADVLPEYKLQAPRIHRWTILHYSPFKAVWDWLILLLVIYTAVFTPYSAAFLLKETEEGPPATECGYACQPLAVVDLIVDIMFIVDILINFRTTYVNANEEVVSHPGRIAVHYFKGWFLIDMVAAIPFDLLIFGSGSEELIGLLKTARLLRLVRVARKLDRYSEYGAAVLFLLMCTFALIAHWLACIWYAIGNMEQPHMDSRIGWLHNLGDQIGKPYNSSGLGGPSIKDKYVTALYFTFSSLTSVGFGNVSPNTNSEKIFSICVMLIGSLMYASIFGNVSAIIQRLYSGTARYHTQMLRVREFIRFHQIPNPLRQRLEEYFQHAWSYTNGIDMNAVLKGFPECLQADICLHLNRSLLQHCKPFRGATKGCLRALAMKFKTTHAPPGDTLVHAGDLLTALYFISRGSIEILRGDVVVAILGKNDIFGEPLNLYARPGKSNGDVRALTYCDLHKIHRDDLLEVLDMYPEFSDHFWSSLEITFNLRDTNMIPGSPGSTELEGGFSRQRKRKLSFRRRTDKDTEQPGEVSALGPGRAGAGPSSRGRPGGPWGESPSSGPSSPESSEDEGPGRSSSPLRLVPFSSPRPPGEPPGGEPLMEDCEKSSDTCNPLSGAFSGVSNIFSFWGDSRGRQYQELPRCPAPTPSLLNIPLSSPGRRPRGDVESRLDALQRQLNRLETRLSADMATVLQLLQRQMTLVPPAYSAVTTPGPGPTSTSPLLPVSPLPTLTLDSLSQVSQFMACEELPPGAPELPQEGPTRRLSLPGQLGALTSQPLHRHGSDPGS
Sequence of CYP2C19 (P33261 whole entry): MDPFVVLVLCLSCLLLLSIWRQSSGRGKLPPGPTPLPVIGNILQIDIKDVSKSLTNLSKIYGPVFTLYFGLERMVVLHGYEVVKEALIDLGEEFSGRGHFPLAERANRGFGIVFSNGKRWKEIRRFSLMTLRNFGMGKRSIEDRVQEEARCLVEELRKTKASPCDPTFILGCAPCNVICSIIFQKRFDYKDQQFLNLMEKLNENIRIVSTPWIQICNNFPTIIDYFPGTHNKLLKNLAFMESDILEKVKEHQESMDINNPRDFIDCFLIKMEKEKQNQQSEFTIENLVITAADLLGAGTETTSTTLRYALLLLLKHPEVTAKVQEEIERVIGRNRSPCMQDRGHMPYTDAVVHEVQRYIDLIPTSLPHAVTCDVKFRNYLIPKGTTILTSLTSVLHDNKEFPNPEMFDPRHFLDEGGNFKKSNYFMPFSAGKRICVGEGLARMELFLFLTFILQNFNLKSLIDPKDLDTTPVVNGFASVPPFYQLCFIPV
Sequence of CYP2C9 (P11712 whole entry): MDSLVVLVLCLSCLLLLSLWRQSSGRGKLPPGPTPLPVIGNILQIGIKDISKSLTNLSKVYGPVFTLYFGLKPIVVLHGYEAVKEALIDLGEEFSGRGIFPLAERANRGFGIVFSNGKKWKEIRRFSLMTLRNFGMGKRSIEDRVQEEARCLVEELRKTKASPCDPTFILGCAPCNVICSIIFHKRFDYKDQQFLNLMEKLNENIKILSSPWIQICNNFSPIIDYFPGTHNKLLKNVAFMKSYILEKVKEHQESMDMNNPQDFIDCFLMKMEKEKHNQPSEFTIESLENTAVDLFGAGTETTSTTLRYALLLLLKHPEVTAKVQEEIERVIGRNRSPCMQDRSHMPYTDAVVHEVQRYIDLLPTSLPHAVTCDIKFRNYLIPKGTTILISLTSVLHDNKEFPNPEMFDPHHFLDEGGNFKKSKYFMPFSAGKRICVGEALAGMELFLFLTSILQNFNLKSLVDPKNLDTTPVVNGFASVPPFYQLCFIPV

NC(=S)N/N=C/c1ccco1
cell growth (% of control) at 48 h, 10 µM [1]: 124% | inhibition at 0.5 h, 10 µM (CYP2D6): -43.1% | CC50 at 72 h [2]: > 44 µM | Activity (Trypanosoma brucei [3]): 3.33% | EC50 (Trypanosoma cruzi [4]): 1.87 µM | Activity (Trypanosoma brucei [5]): 24% | inhibition at 0.5 h, 10 µM (CYP1A2): -0.31% | selectivity ratio [6]: > 1 | viability at 72 h, 50 µM [7]: 112% | inhibition at 0.75 h, 10 µM (Aurora kinase B): -8.76% | inhibition [8]: 14.8% | inhibition at 0.5 h, 10 µM (CYP3A4): -12.2% | viability at 72 h, 100 µM [9]: 92.9% | inhibition [10]: 3.99% | PF (Trypanosoma brucei [11]): 0.87 | growth inhibition (GI) (Trypanosoma brucei [12]): inactive | inhibition at 0.5 h, 10 µM (CYP2C19): -43.2% | cytotoxicity at 6 h, 10 µM [13]: -4.4% | cell growth (% of control) at 48 h, 10 µM [14]: 106% | inhibition of growth at 50 µM (Trypanosoma cruzi [15]): 93.6% | inhibition of growth at 50 µM (Leishmania infantum): 26.9% | inhibition at 0.5 h, 10 µM (CYP2C9): -12.2% | inhibition at 2 h, 10 µM (hERG (KCNH2)): -7.97%

NC(=S)N/N=C/c1ccc2ncccc2c1
cell growth (% of control) at 48 h, 10 µM [1]: 145% | inhibition at 0.5 h, 10 µM (CYP2D6): 2.28% | Activity (Trypanosoma brucei [3]): 3.83% | Activity (Trypanosoma brucei [5]): 91.17% | inhibition at 0.5 h, 10 µM (CYP1A2): 25.2% | viability at 72 h, 50 µM [7]: 72.5% | inhibition at 0.75 h, 10 µM (Aurora kinase B): 0.46% | inhibition [8]: 12.2% | EC50 (Trypanosoma brucei [16]): 34.4 µM | inhibition at 0.5 h, 10 µM (CYP3A4): -13.5% | viability at 72 h, 100 µM [9]: 63.7% | inhibition [10]: 11.2% | PF (Trypanosoma brucei [11]): 3.25 | inhibition of growth at 50 µM (Trypanosoma brucei [12]): 84.2% | inhibition at 0.5 h, 10 µM (CYP2C19): -34.6% | cytotoxicity at 6 h, 10 µM [13]: -6.48% | cell growth (% of control) at 48 h, 10 µM [14]: 143% | inhibition of growth at 50 µM (Trypanosoma cruzi [15]): 53.8% | inhibition of growth at 50 µM (Leishmania infantum): 36% | inhibition at 0.5 h, 10 µM (CYP2C9): 3.32% | inhibition at 2 h, 10 µM (hERG (KCNH2)): -13.2%

NC(=S)N/N=C/c1ccccc1O
cell growth (% of control) at 48 h, 10 µM [1]: 117% | inhibition at 0.5 h, 10 µM (CYP2D6): -18.9% | Activity (Trypanosoma brucei [3]): 17.83% | Activity (Trypanosoma brucei [5]): 62.5% | inhibition at 0.5 h, 10 µM (CYP1A2): 18.6% | viability at 72 h, 50 µM [7]: 58% | inhibition at 0.75 h, 10 µM (Aurora kinase B): 6.53% | inhibition [8]: 7.6% | EC50 (Trypanosoma brucei [16]): 31.5 µM | inhibition at 0.5 h, 10 µM (CYP3A4): -4.38% | viability at 72 h, 100 µM [9]: 54.7% | inhibition [10]: 13.7% | PF (Trypanosoma brucei [11]): 1.49 | inhibition of growth at 50 µM (Trypanosoma brucei [12]): 97.9% | inhibition at 0.5 h, 10 µM (CYP2C19): -20.6% | cytotoxicity at 6 h, 10 µM [13]: -1.49% | cell growth (% of control) at 48 h, 10 µM [14]: 108% | inhibition of growth at 50 µM (Trypanosoma cruzi [15]): 86.1% | inhibition of growth at 50 µM (Leishmania infantum): 24.1% | inhibition at 0.5 h, 10 µM (CYP2C9): -6.44% | inhibition at 2 h, 10 µM (hERG (KCNH2)): 4.46%

NC(=S)N/N=C/c1cccc(-c2ccc3c(c2)OCO3)c1
cell growth (% of control) at 48 h, 10 µM [1]: 111% | inhibition at 0.5 h, 10 µM (CYP2D6): 76.9% | Activity (Trypanosoma brucei [3]): 38.67% | Activity (Trypanosoma brucei [5]): 96.33% | inhibition at 0.5 h, 10 µM (CYP1A2): 101% | viability at 72 h, 50 µM [7]: 81.5% | inhibition at 0.75 h, 10 µM (Aurora kinase B): -3.81% | inhibition [8]: 0.33% | inhibition at 0.5 h, 10 µM (CYP3A4): 69.7% | viability at 72 h, 100 µM [9]: 2.61% | inhibition [10]: 0.16% | PF (Trypanosoma brucei [11]): 1.53 | inhibition of growth at 50 µM (Trypanosoma brucei [12]): 61.8% | inhibition at 0.5 h, 10 µM (CYP2C19): 48.4% | cytotoxicity at 6 h, 10 µM [13]: 15.7% | cell growth (% of control) at 48 h, 10 µM [14]: 91.9% | inhibition of growth at 50 µM (Trypanosoma cruzi [15]): 71.3% | inhibition of growth at 50 µM (Leishmania infantum): 46.9% | inhibition at 0.5 h, 10 µM (CYP2C9): 45.3% | inhibition at 2 h, 10 µM (hERG (KCNH2)): 9.13%
